Values joined by “and” are separate entries in the source; they are usually repeats but may differ in a detail not shown here. Identical values can stand only once. “Also recorded” adds a separate entry of the source.
Columns and labels:
Type in all cases: in vivo, human
Radiation dosimetry = assay: Radiation dosimetry
Method in brief: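 Four patients were analysed. Organ VOIs were drawn on longitudinal PET scans. Time-activity data were integrated by fitted single- or double-exponential functions, or numerically with single-exponential extrapolation. Residence times were scaled from CT-derived patient organ masses to reference masses. Absorbed doses used the MIRD S-value schema in OLINDA/EXM. The bladder model assumed 1.5 h voiding, and lens dose was taken as the photon dose to brain.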

[1] = Safety / adverse events in patients with prostate cancer; conditions: nine patients
Method in brief: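 Nine patients received about 320.6 MBq IV after 4–6 h fasting. Vital signs and ECG were recorded before dosing, with pulse oximetry during scanning. Within 2 weeks before and after, they had history, examination, CBC with differential, metabolic panel (BUN, creatinine, alkaline phosphatase, bilirubin, transaminases) and ECG. Follow-up visit or contact came within 30 days. Events were graded by NCI CTCAE.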

[2] = PET biodistribution in patients; conditions: visual
Method in brief: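 Patients fasted 4–6 h, then received about 320.6 MBq IV (specific activity 107.2 MBq/nmol). Mid-thigh-to-vertex 3D PET/CT with CT attenuation correction followed. Four sequential scans began at injection, at 1, 2, 4 and 4 min per bed. A fifth scan (4 min/bed) ran at 120 min. Two non-blinded nuclear-medicine readers reviewed images visually.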

prostate cancer = assay: PET/CT tumor uptake
Method in brief: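 Sequential PET/CT ran from injection (PET1–PET4), with PET5 at 120 min. Tumour sites were foci at PET5 with uptake above surrounding soft tissue or blood pool. SUVmax was normalised to lean body mass for up to five hottest lesions per patient, using automatic VOIs at 50% activity threshold. Tumour-to-reference ratio was lesion SUVmax over SUVmean of liver, blood pool or muscle.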

[3] = Blood and plasma activity, plasma metabolites, urinary excretion
Method in brief: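 Prostate cancer patients received about 320.6 MBq by slow IV push. Venous blood was drawn from the contralateral arm after PET2, PET4 and PET5, and 0.5 ml aliquots of blood and plasma were well-counted. Urine voided after PET4 and PET5 (about 110 and 160 min) was counted. For metabolites, plasma was acetonitrile-precipitated, spiked with unlabelled reference, and run on C18 radio-HPLC in 10% acetonitrile/90% triethylammonium phosphate pH 3.2 at 2 ml/min.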

Question: For `O=C(O)CCC(NC(=O)NC(CCCCNC(=O)c1ccc([18F])nc1)C(=O)O)C(=O)O` (stereo not drawn) [[^18F]DCFPyL, 2-(3-(1-carboxy-5-[(6-[^18F]fluoro-pyridine-3-carbonyl)-amino]-pentyl)-ureido)-pentanedioic acid], which Absorbed dose (Radiation dosimetry; Adrenals) is on record?
Answer: The Absorbed dose was 3.11E-02 mGy/MBq.

Question: And the Res. time (Radiation dosimetry; Adrenals)?
Answer: The Res. time was 3.16E-04 (Bq-h)/Bq.

Question: What about the Res. time (Radiation dosimetry; Bone marrow (spine)) of the same molecule?
Answer: Its Res. time is 5.52E-02 (Bq-h)/Bq.

Question: And the Absorbed dose (Radiation dosimetry; Brain)?
Answer: Its Absorbed dose is 2.19E-03 mGy/MBq.

Question: And the Res. time (Radiation dosimetry; Brain)?
Answer: Its Res. time is 4.74E-03 (Bq-h)/Bq.

Question: What about the Absorbed dose (Radiation dosimetry; Breasts) of the same molecule?
Answer: Its Absorbed dose is 4.57E-03 mGy/MBq.

Question: And the Res. time (Radiation dosimetry; Gallbladder)?
Answer: Its Res. time is 1.18E-03 (Bq-h)/Bq.

Question: What about the Absorbed dose (Radiation dosimetry; Gallbladder wall) of the same molecule?
Answer: The Absorbed dose was 1.44E-02 mGy/MBq.

Question: And the Res. time (Radiation dosimetry; Heart)?
Answer: The Res. time was 1.98E-02 (Bq-h)/Bq.

Question: What about the Absorbed dose (Radiation dosimetry; Heart wall) of the same molecule?
Answer: The Absorbed dose was 1.29E-02 mGy/MBq.

Question: And the Res. time (Radiation dosimetry; Heart wall)?
Answer: Its Res. time is 6.24E-03 (Bq-h)/Bq.

Question: And the Absorbed dose (Radiation dosimetry; Kidneys)?
Answer: Its Absorbed dose is 0.0945 mGy/MBq and 9.45E-02 mGy/MBq.

Question: What about the Res. time (Radiation dosimetry; Kidneys) of the same molecule?
Answer: The Res. time was 2.17E-01 (Bq-h)/Bq.

Question: And the Res. time (Radiation dosimetry; LLI)?
Answer: Its Res. time is 4.06E-03 (Bq-h)/Bq.

Question: What about the Absorbed dose (Radiation dosimetry; LLI wall) of the same molecule?
Answer: The Absorbed dose was 1.05E-02 mGy/MBq.

Question: What about the Absorbed dose (Radiation dosimetry; Lacrimal glands) of the same molecule?
Answer: The Absorbed dose was 3.50E-02 mGy/MBq.

Question: What about the Res. time (Radiation dosimetry; Lacrimal glands) of the same molecule?
Answer: Its Res. time is 3.86E-04 (Bq-h)/Bq.

Question: And the Absorbed dose (Radiation dosimetry; Lens)?
Answer: The Absorbed dose was 1.25E-03 mGy/MBq.

Question: And the Res. time (Radiation dosimetry; Lens)?
Answer: Its Res. time is 4.32E-06 (Bq-h)/Bq.

Question: What about the Absorbed dose (Radiation dosimetry; Liver) of the same molecule?
Answer: The Absorbed dose was 0.0380 mGy/MBq and 3.80E-02 mGy/MBq.

Question: What about the Res. time (Radiation dosimetry; Liver) of the same molecule?
Answer: Its Res. time is 2.60E-01 (Bq-h)/Bq.

Question: What about the Absorbed dose (Radiation dosimetry; Lungs) of the same molecule?
Answer: The Absorbed dose was 1.08E-02 mGy/MBq.

Question: And the Res. time (Radiation dosimetry; Lungs)?
Answer: The Res. time was 3.70E-02 (Bq-h)/Bq.

Question: What about the Absorbed dose (Radiation dosimetry; Muscle) of the same molecule?
Answer: The Absorbed dose was 6.32E-03 mGy/MBq.

Question: And the Res. time (Radiation dosimetry; Muscle)?
Answer: Its Res. time is 3.07E-01 (Bq-h)/Bq.

Question: And the Absorbed dose (Radiation dosimetry; Osteogenic cells)?
Answer: Its Absorbed dose is 9.58E-03 mGy/MBq.

Question: And the Absorbed dose (Radiation dosimetry; Ovaries (hypothetical, all-male cohort))?
Answer: The Absorbed dose was 8.89E-03 mGy/MBq.

Question: What about the Absorbed dose (Radiation dosimetry; Pancreas) of the same molecule?
Answer: Its Absorbed dose is 2.44E-02 mGy/MBq.

Question: What about the Res. time (Radiation dosimetry; Pancreas) of the same molecule?
Answer: The Res. time was 3.05E-03 (Bq-h)/Bq.

Question: And the Absorbed dose (Radiation dosimetry; Parotid glands)?
Answer: The Absorbed dose was 2.68E-02 mGy/MBq.

Question: And the Res. time (Radiation dosimetry; Parotid glands)?
Answer: The Res. time was 1.19E-02 (Bq-h)/Bq.

Question: And the Absorbed dose (Radiation dosimetry; Red marrow)?
Answer: The Absorbed dose was 0.01 mGy/MBq and 1.04E-02 mGy/MBq.

Question: What about the Res. time (Radiation dosimetry; Remainder of body) of the same molecule?
Answer: The Res. time was 7.11E-01 (Bq-h)/Bq.

Question: What about the Absorbed dose (Radiation dosimetry; Skin) of the same molecule?
Answer: Its Absorbed dose is 4.05E-03 mGy/MBq.

Question: What about the Absorbed dose (Radiation dosimetry; Small intestine) of the same molecule?
Answer: The Absorbed dose was 9.13E-03 mGy/MBq.

Question: And the Absorbed dose (Radiation dosimetry; Spleen)?
Answer: Its Absorbed dose is 1.85E-02 mGy/MBq.

Question: And the Res. time (Radiation dosimetry; Spleen)?
Answer: The Res. time was 2.07E-02 (Bq-h)/Bq.

Question: And the Res. time (Radiation dosimetry; Stomach)?
Answer: Its Res. time is 1.07E-02 (Bq-h)/Bq.

Question: What about the Absorbed dose (Radiation dosimetry; Stomach wall) of the same molecule?
Answer: The Absorbed dose was 1.16E-02 mGy/MBq.

Question: And the Absorbed dose (Radiation dosimetry; Submandibular glands)?
Answer: The Absorbed dose was 0.0387 mGy/MBq and 3.87E-02 mGy/MBq.

Question: What about the Res. time (Radiation dosimetry; Submandibular glands) of the same molecule?
Answer: The Res. time was 6.95E-03 (Bq-h)/Bq.

Question: And the Absorbed dose (Radiation dosimetry; Testes)?
Answer: The Absorbed dose was 1.01E-02 mGy/MBq.

Question: What about the Res. time (Radiation dosimetry; Testes) of the same molecule?
Answer: Its Res. time is 1.76E-03 (Bq-h)/Bq.

Question: What about the Absorbed dose (Radiation dosimetry; Thymus) of the same molecule?
Answer: Its Absorbed dose is 5.56E-03 mGy/MBq.

Question: What about the Absorbed dose (Radiation dosimetry; Thyroid) of the same molecule?
Answer: The Absorbed dose was 8.56E-03 mGy/MBq.

Question: What about the Res. time (Radiation dosimetry; Thyroid) of the same molecule?
Answer: Its Res. time is 2.34E-04 (Bq-h)/Bq.

Question: And the Res. time (Radiation dosimetry; Total body)?
Answer: The Res. time was 1.96E+00 (Bq-h)/Bq.

Question: What about the Res. time (Radiation dosimetry; ULI) of the same molecule?
Answer: The Res. time was 2.20E-02 (Bq-h)/Bq.

Question: What about the Absorbed dose (Radiation dosimetry; ULI wall) of the same molecule?
Answer: The Absorbed dose was 1.67E-02 mGy/MBq.

Question: What about the Res. time (Radiation dosimetry; Urinary bladder contents) of the same molecule?
Answer: Its Res. time is 2.60E-01 (Bq-h)/Bq.

Question: And the Absorbed dose (Radiation dosimetry; Urinary bladder wall, voiding interval 1.5 h)?
Answer: The Absorbed dose was 0.0864 mGy/MBq and 8.64E-02 mGy/MBq.

Question: What about the Absorbed dose (Radiation dosimetry; Uterus (hypothetical, all-male cohort)) of the same molecule?
Answer: Its Absorbed dose is 1.15E-02 mGy/MBq.

Question: What about the Effective dose (Radiation dosimetry; four patients, OLINDA/EXM) of the same molecule?
Answer: Its Effective dose is 0.0165 mSv/MBq.

Question: What about the “Radiation dose in the whole body and radiosensitive organs” value (Radiation dosimetry; whole body, red marrow, gonads, breasts) of the same molecule?
Answer: The value was no more than 0.01 mGy/MBq.

Question: What about the “Radiotracer-related adverse events with monitored heart rate or blood pressure” value [1] of the same molecule?
Answer: Its value is “no radiotracer-related adverse events”.

Question: And the Adverse events ([1]; IV bolus average 320.6 MBq)?
Answer: The Adverse events was “No major radiotracer-specific adverse events; also recorded: safe to administer”.

Question: And the “Radiotracer uptake in the brain” value [2]?
Answer: The value was “No radiotracer uptake”.

Question: And the “SUVmax, individual lesions” value (prostate cancer; PET4 and PET5, approximately 1 and 2 h post-radiotracer injection)?
Answer: Its value is “greater than 100”.

Question: What about the “SUVmax, highest uptake at a site of primary disease” value (prostate cancer; PET5 (120 min post-injection)) of the same molecule?
Answer: The value was 71.6.

Question: What about the “SUVmax, most avid bone lesions” value (prostate cancer; PET5 (120 min post-injection)) of the same molecule?
Answer: Its value is 102.0.

Question: And the “SUVmax, most avid lymph node lesion” value (prostate cancer; PET5 (120 min post-injection))?
Answer: The value was 100.3.

Question: And the “SUVmax in putative sites of prostate cancer (highest, some lesions)” value (prostate cancer; SUVmax normalized to lean body mass)?
Answer: Its value is greater than 100.

Question: What about the Red cell binding ([3]; 86 and 137 min post-injection) of the same molecule?
Answer: The Red cell binding was “non-detectable”.

Question: And the Red cell binding ([3]; 20 min post-injection)?
Answer: The Red cell binding was “negligible”.

Question: And the “Average urinary excretion of the radiotracer” value ([3]; by 2 h post-injection)?
Answer: The value was 11%.

Question: What about the “Urinary excretion of the radiotracer, range” value ([3]; by 2 h post-injection) of the same molecule?
Answer: The value was 6–15%.

Question: What about the “Average urinary excretion of the radiotracer” value ([3]; by 3 h post-injection) of the same molecule?
Answer: Its value is 16%.

Question: And the “Urinary excretion of the radiotracer, range” value ([3]; by 3 h post-injection)?
Answer: The value was 8–21%.

Question: What about the “Radiotracer metabolites in plasma (radio-HPLC)” value ([3]; three patients, up to 173 min post-injection) of the same molecule?
Answer: The value was “all plasma activities were in the form of unmetabolized radioligand; also recorded: no metabolism”.
